PTEN del growth – suppresses growth of cells with PTEN deletion; 140,000 compounds, 1.2% hits; HCT116 PTEN-null viability, CellTiter-Glo, 60 h; active compounds read low; viability, % at 10 µM; AID 827;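 active = viability at or below a set limit, 4 SD under the median of all tested compounds, cut at about 3.7% in these data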;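 note: PTEN knockout HCT116 line with beta catenin targeted HCT116 as companion control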
Fibroblast inh – blocks proliferation of human lung fibroblasts | LL 47 human lung fibroblast viability, ATP luminescence; active compounds read low | viability, % at 10 µM | 85,000 compounds, 1.1% hits;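 active = viability at or below 50% in the single dose screen; inactive = viability above 50%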;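 note: compound exposure lasted 72 h before the ATP readout; 100% = median luminescence of untreated cell-only wells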
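Times – overnight cell rest, 72 h compound treatment at 37 °C · Test system – human lung fibroblast line LL 47, low passage · Amount – 1,150 cells in each well · Controls – cell-only wells, no compound · Doses – 0.1% DMSO in all compound wells · Measured by – CellTiter-Glo luminescence · Buffer or medium – IMEM plus 15% FBS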
Calb biofilm kill – kills Candida albicans biofilms; C. albicans biofilm + clotrimazole, Alamar Blue; inhibition, % at 6 µM; 85,000 compounds, 0.14% hits; AID 834;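 active = inhibition above 20%; inactive = inhibition below 20%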;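 note: preformed 24 hr biofilms exposed to compound for 48 hr; 0% = biofilm without compound and 100% = blank killed by clotrimazole plus chlorhexidine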
bCat KO growth – beta-catenin-lacking colon tumor cell growth suppression; 140,000 compounds, 1.5% hits; viability, % at 10 µM; AID 818; HCT116 beta-catenin knockout viability, CellTiter-Glo, 60 h; active compounds read low;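 active = viability at or under a set limit, the compound median less 4 SD, cut at about 6% in these data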;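 note: 0% = Hyamine 1622 control at 20 µM and 100% = untreated cell control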
HUVEC inhibit – inhibitors of human endothelial cell proliferation; AID 648; HUVEC proliferation, CellTiter-Glo luminescence, 72 h; active compounds read low; 86,000 compounds, 1.1% hits; viability, % at 10 µM (by protocol);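 active = viability at or below 30%; inactive = viability above 30%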;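 note: 100% = median luminescence of DMSO-only cell control wells on each plate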
H69AR inhibit – blocks growth of human H69AR lung tumor cells. H69AR lung tumor viability, ATP luminescence, 72 h; active compounds read low. viability, % at 10 µM. 85,000 compounds, 6% hits. AID 598;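 active = viability at or below 40%; inactive = viability above 40%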;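 note: multidrug resistant small cell line overexpressing MRP-1 efflux transporter; 100% = mean luminescence of untreated control wells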
Starred values were filed as active, the others as inactive. The entries come from a sample that favours hits as a whole.

Screening COc1cc(/C=C(/C#N)c2nc3ccccc3[nH]2)ccc1OCC(=O)Nc1ccccc1C(C)C returned PTEN del growth 0.7* and bCat KO growth 1.2*.
`COc1cc(C(=O)N2CCN(c3ccc([N+](=O)[O-])cc3)CC2)ccc1OCc1c(C)noc1C` gave PTEN del growth 70.5, Fibroblast inh 98.7, Calb biofilm kill 3.8, bCat KO growth 67.1, HUVEC inhibit 110.2 and H69AR inhibit 38.3*.
COc1ccc(-c2cc(C(F)(F)F)n3nc(C(=O)NCc4ccco4)cc3n2)cc1 was read as PTEN del growth 90.3, Fibroblast inh 87.1, Calb biofilm kill 9.1, bCat KO growth 100.7, HUVEC inhibit 90.4 and H69AR inhibit 83.8.
`COc1ccc(OC)c(NS(=O)(=O)Cc2ccccc2)c1` gave PTEN del growth 103.8 and bCat KO growth 104.8.
For Cc1ccc(S(=O)(=O)/N=C(\CSC(N)=O)Nc2ccccc2)cc1 the results were PTEN del growth 82.4, Fibroblast inh 96.3, Calb biofilm kill 7.0, bCat KO growth 101.0, HUVEC inhibit 95.5 and H69AR inhibit 24.3*.
`C=C(C)COc1ccc(-c2nc(N)ncc2-c2ccc(OC)cc2)c(O)c1` gave PTEN del growth 34.7, Fibroblast inh 93.3, Calb biofilm kill 8.6, bCat KO growth 41.6, HUVEC inhibit 98.6 and H69AR inhibit 10.1*.
Cn1c(=O)[nH]c(=O)c2c1nc(N1CCC(Cc3ccccc3)CC1)n2Cc1ccccc1 was read as PTEN del growth 58.8, Fibroblast inh 100.8, Calb biofilm kill -1.6, bCat KO growth 67.7, HUVEC inhibit 59.0 and H69AR inhibit 19.6*.
`O=[N+]([O-])c1ccc(O)c(/C=N/Nc2nc3ccccc3[nH]2)c1` gave PTEN del growth 5.2 and bCat KO growth 4.2*.
Screening c1ccc(-c2nc3nc4ccccc4nc3n2Cc2ccco2)cc1 returned PTEN del growth 92.0, Fibroblast inh 95.6, Calb biofilm kill 6.3, bCat KO growth 77.4, HUVEC inhibit 92.8 and H69AR inhibit 45.2.
`CCOC(=O)c1[nH]c2c(c1C)C(=O)CC(c1ccc(OC)c(OC)c1)C2` (stereo not given) gave PTEN del growth 92.9, Fibroblast inh 95.8, Calb biofilm kill 3.8, bCat KO growth 104.7, HUVEC inhibit 92.8 and H69AR inhibit 97.7.
`CCN(CC)CCNc1nc2c(c(=O)[nH]c(=O)n2C)n1CC(O)COc1ccc(Cl)cc1Cl` (stereo not given) gave PTEN del growth 78.9, Fibroblast inh 91.6, Calb biofilm kill 2.3, bCat KO growth 77.3, HUVEC inhibit 83.2 and H69AR inhibit 77.2.
`Cc1ccc2[nH]cc(C(=O)CN3CCN(C)CC3)c2c1` gave PTEN del growth 98.4, Fibroblast inh 104.8, Calb biofilm kill 1.1, bCat KO growth 79.9, HUVEC inhibit 102.9 and H69AR inhibit 84.2.
`Cn1c(Cc2ccccc2)nnc1SCC(=O)c1cccs1` gave PTEN del growth 101.7, Fibroblast inh 96.2, Calb biofilm kill 3.7, bCat KO growth 102.0, HUVEC inhibit 93.1 and H69AR inhibit 73.2.
`CC1CCN(c2cc(N3CCN(C(=O)c4ccc(F)c(F)c4)CC3)c([N+](=O)[O-])cc2F)CC1` gave PTEN del growth 64.6 and bCat KO growth 69.2.
For Cn1c(=O)c2c(nc(NCc3ccc4c(c3)OCO4)n2Cc2ccccc2)n(C)c1=O the results were PTEN del growth 61.8, Fibroblast inh 96.6, Calb biofilm kill 6.3, bCat KO growth 64.7, HUVEC inhibit 89.4 and H69AR inhibit 28.8*.
Screening O=C(c1cc(-c2ccccc2)nc2ccccc12)N1CCN(c2ccccn2)CC1 returned PTEN del growth 69.1, Fibroblast inh 94.6, Calb biofilm kill 6.3, bCat KO growth 85.9, HUVEC inhibit 86.3 and H69AR inhibit 57.7.
Cn1cc([N+](=O)[O-])c(C(=O)Nc2ccc(-c3nc4ccccc4[nH]3)cc2)n1 was read as PTEN del growth 41.7 and bCat KO growth 60.6.
Screening Cc1ccc(NC(=O)N2CCCN(Cc3ccc(F)cc3)C2)cc1C returned PTEN del growth 48.4, Calb biofilm kill 5.0, bCat KO growth 51.0, HUVEC inhibit 37.6 and H69AR inhibit 28.1*.
`Cc1ccccc1-c1nc2sc3c(c2c(=O)n1N)CCCC3` gave PTEN del growth 87.7, Fibroblast inh 89.5, Calb biofilm kill 5.2, bCat KO growth 86.1, HUVEC inhibit 93.2 and H69AR inhibit 43.8.
`O=C(C1CCCN(c2ncccn2)C1)N1CCc2ccccc21` (stereo not given) gave PTEN del growth 85.7, Fibroblast inh 104.8, Calb biofilm kill 2.0, bCat KO growth 83.1, HUVEC inhibit 110.8 and H69AR inhibit 84.8.
Screening CCn1c2ccccc2c2cc(NC(=O)C3CCN(S(=O)(=O)c4cccs4)CC3)ccc21 returned Fibroblast inh 92.4, Calb biofilm kill 6.4, HUVEC inhibit 39.0 and H69AR inhibit 21.0*.
Screening COc1ccc(C(=O)N2CCN(C(=O)c3cc(OC)c(OC)c(OC)c3)CC2)cc1 returned PTEN del growth 106.4, Fibroblast inh 100.4, Calb biofilm kill -0.1, bCat KO growth 106.9, HUVEC inhibit 89.2 and H69AR inhibit 70.7.
`CCn1c(=O)cc(OCC(=O)Nc2ccc(Cl)cn2)c2ccccc21` gave Fibroblast inh 70.1, Calb biofilm kill 1.2, HUVEC inhibit 60.6 and H69AR inhibit 89.8.
For COc1ccc(C(C)=O)cc1CSc1nnc(Nc2ccccc2)s1 the results were PTEN del growth 49.9 and bCat KO growth 48.6.
For Cc1cccnc1Nc1nc(-c2ccc(O)cc2O)cs1 the results were PTEN del growth 64.9, Fibroblast inh 84.4, Calb biofilm kill 9.7, bCat KO growth 66.7, HUVEC inhibit 13.7* and H69AR inhibit 8.0*.
Screening C#CC(=O)N(c1cc(OC)ccc1OC)C(C(=O)NC1CCCC1)c1cccs1 (stereo not given) returned PTEN del growth 1.0* and bCat KO growth 0.7*.
Screening COc1ccc2c(c1)C(=NN)c1cc(OC)ccc1-2 returned PTEN del growth 69.4, Fibroblast inh 87.3, Calb biofilm kill 9.4, bCat KO growth 80.7, HUVEC inhibit 96.3 and H69AR inhibit 59.0.
Screening O=C(N/N=C/c1ccc([N+](=O)[O-])s1)C(O)c1ccccc1 (stereo not given) returned PTEN del growth 1.0* and bCat KO growth 0.8*.
`Cc1ccc(C(=O)Nc2ccccc2C(=O)NC(CC(=O)O)C(=O)O)cc1` (stereo not given) gave PTEN del growth 99.5, Fibroblast inh 98.8, Calb biofilm kill 8.4, bCat KO growth 85.9, HUVEC inhibit 104.0 and H69AR inhibit 88.3.
`CCC(Sc1nc2n[nH]c(C)c2c(=N)n1-c1ccc(C)c(Cl)c1)C(=O)N1CCOCC1` (stereo not given) gave PTEN del growth 72.0, Fibroblast inh 75.1, Calb biofilm kill 6.3, bCat KO growth 74.9, HUVEC inhibit 57.8 and H69AR inhibit 25.6*.
CCC1CCc2c(sc(NC(=O)c3ccoc3C)c2C(N)=O)C1 (stereo not given) was read as PTEN del growth 59.2, Fibroblast inh 88.2, Calb biofilm kill -2.1, bCat KO growth 65.3, HUVEC inhibit 62.1 and H69AR inhibit 34.9*.
`O/N=C1\CC/C(=N\O)c2nn(-c3ccccc3Cl)nc21` gave PTEN del growth 101.9, Fibroblast inh 47.4*, Calb biofilm kill 3.2, bCat KO growth 104.8 and HUVEC inhibit 76.5.
`COc1ccc(-c2c(C#N)c(SCC(=O)c3cc4ccccc4oc3=O)nc(C)c2C(=O)Nc2ccccc2)cc1` gave PTEN del growth 3.9 and bCat KO growth 3.2*.
